Test results published in ChEMBL document CHEMBL4732122, “Pleiotropic prodrugs: Design of a dual butyrylcholinesterase inhibitor and 5-HT receptor antagonist with therapeutic interest in Alzheimer's disease” (Eur J Med Chem, 2021).
“And” between values parts separate entries of the source, which are not always exact repeats. Equal values may be shown once. The source made the active and inactive calls. The calls are words filed in the database; no cut-off is given here.

What was measured:
[1] = biological target: T1, 5-hydroxytryptamine receptor 6 (Homo sapiens, UniProt P50406); test: Antagonist activity at human 5HT6 receptor expressed in COS-7 cells assessed as inhibition of 5HT-induced cAMP accumulation preincubated for 7 mins followed by 5-HT addition and measured after 10 mins by HTRF assay relative to control; format: functional, cell-based; set-up: scale not given: the % may be the effect or the level left; details: COS7, filed as antagonist
Procedure, shortened: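 COS-7 cells grown in DMEM with 10% dialyzed FCS, transiently transfected by electroporation with HA-tagged 5-HT6R plasmid, seeded. 24 h later, ligands added at 37 °C for 7 min. Then 5-HT (5.10^-7 M final) plus RO-20-1724 (0.1 mM final) added for 10 min at 37 °C. Cells lysed in 0.1% Triton X-100 and cAMP read by HTRF. Log IC50 is mean ± SEM of three experiments.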

[2] = biological target: T1, 5-hydroxytryptamine receptor 6; test: Displacement of [3H]-LSD from human 5HT6 receptor expressed in HEK293 cell membrane at 10^-6 M measured after 60 mins relative to control; format: cell membranes; details: dose 1.0 µM
Procedure, shortened: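 Membranes of HEK-293 cells transiently expressing human 5-HT6R (4 µg protein) incubated in duplicate for 60 min at 37 °C with 2.5 nM [3H]-LSD and drug at 10^-6 or 10^-8 M. Buffer was 25 mM Tris-HCl pH 7.4 with 0.5 mM EDTA. Filtered on GF/C and washed with ice-cold Tris buffer. Non-specific binding defined with 100 µM serotonin.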

[3] = biological target: T1, 5-hydroxytryptamine receptor 6; test: Displacement of [3H]-LSD from human 5HT6 receptor expressed in HEK293 cell membrane at 10^-5 M measured after 60 mins relative to control; format: cell membranes; details: dose 10.0 µM
Acetylcholinesterase [4] = biological target: T2, Acetylcholinesterase (Homo sapiens, UniProt P22303); test: Inhibition of human erythrocyte AChE at 10^-6 M using acetylthiocholine iodide as substrate peincubated for 5 mins followed by substrate addition by DTNB-reagent based Ellman's method relative to control; details: dose 1.0 µM
Procedure, shortened: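 Human erythrocyte AChE diluted in 20 mM HEPES pH 8 with 0.1% Triton X-100 (0.05 U final). Preincubated 5 min at 25 °C with compound and 0.3 mM DTNB in phosphate buffer pH 7.4. Reaction started with 1 mM acetylthiocholine iodide.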

[5] = Toxicity of compound in ip dosed NMRI mouse assessed as mortality after 24 hrs; format: organism-based; details: in vivo
Procedure, shortened: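 Mice in groups of four given 1, 10 or 100 mg/kg ip in 0.9% NaCl. Behavioral and neurological signs scored by standardized observation at 30 min, 3 h and 24 h. Approximate LD50 from mortality at 24 h. Amphetamine 2 mg/kg and chlorpromazine 10 mg/kg served as references.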

[6] = Effect on spontaneous locomotory activity in NMRI mouse at 1 to 10 mg/kg, ip measured for 30 mins; format: ADME, organism-based; details: in vivo, 0.5 h, dose 1-10 mg/kg
Procedure, shortened: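 Mice dosed ip at 1, 3 or 10 mg/kg in 0.9% NaCl, 30 min before test; chlorpromazine 3 mg/kg as depressive reference. Locomotion counted as infrared beam breaks in individual cages of an actimeter over 30 min. n = 8 per group; analyzed by ANOVA.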

[7] = biological target: T1, 5-hydroxytryptamine receptor 6; test: Antagonist activity at human 5HT6 receptor expressed in COS-7 cells assessed as inhibition of 5HT-induced cAMP accumulation preincubated for 7 mins followed by 5-HT addition and measured after 10 mins by HTRF assay; format: functional, cell-based, COS7
Procedure, shortened: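 COS-7 cells grown in DMEM with 10% dialyzed FCS, transiently transfected by electroporation with HA-tagged 5-HT6R plasmid, seeded. 24 h later, ligands added at 37 °C for 7 min. Cells lysed in 0.1% Triton X-100 and cAMP read by HTRF. Log IC50 is mean ± SEM of three experiments.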

[8] = biological target: T1, 5-hydroxytryptamine receptor 6; test: Displacement of [3H]-LSD from human 5HT6 receptor expressed in HEK293 cell membrane measured after 60 mins; format: cell membranes
[9] = Stability of compound in PBS buffer at pH 7.4 assessed as equine BuChE mediated decarbamoylation of compound at 5 uM incubated for 24 hrs by HPLC-LC/MS analysis; format: physicochemical; details: pH 7.4, 24 h
Procedure, shortened: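 Compound (5 µM) incubated in PBS pH 7.4 at 25 °C with 250 U/mL BuChE, or without enzyme as control. After incubation, extracted with ethyl acetate, evaporated and taken up in acetonitrile. Analyzed by C18 reversed-phase HPLC (water/acetonitrile with 0.1% formic acid, detection 280 nm) and LC-MS.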

Cholinesterase [10] = biological target: T3, Cholinesterase (Homo sapiens, UniProt P06276); test: Inhibition of human BuChE using butyrylthiocholine iodide as substrate peincubated for 5 mins followed by substrate addition by DTNB-reagent based Ellman's method
Acetylcholinesterase [11] = biological target: T2, Acetylcholinesterase; test: Inhibition of human erythrocyte AChE using acetylthiocholine iodide as substrate peincubated for 5 mins followed by substrate addition by DTNB-reagent based Ellman's method
Cholinesterase [12] = biological target: T3, Cholinesterase; test: Inhibition of human BuChE at 10^-5 M using butyrylthiocholine iodide as substrate peincubated for 5 mins followed by substrate addition by DTNB-reagent based Ellman's method relative to control; details: dose 10.0 µM
[13] = biological target: Cholinesterase (Equus caballus) (UniProt P81908); test: Mixed type inhibition of equine BuchE at 10 to 500 nM using varying levels of butyrylthiocholine iodide as substrate by Lineweaver-Burk plot analysis; details: dose 10-500 nM
Procedure, shortened: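 Ellman method with equine BuChE. Butyrylthiocholine iodide varied from 0.1 to 1 mM, inhibitor at 10, 50, 100 and 500 nM. Double-reciprocal plots of 1/velocity versus 1/[substrate] used to assign the inhibition mode.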

Homo sapiens = species on record: Homo sapiens; test: Selectivity index, ratio of IC50 for human BuChE to IC50 for human erythrocyte AChE
Mus musculus [14] = test: Reversal of MK801-induced working memory deficit in NMRI mouse assessed as increase in spontaneous alteration at 10 mg/kg, ip measured after 30 mins by Y-maze test; format: functional, organism-based
Procedure, shortened: (§1)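 Compound 10 mg/kg ip in 0.9% NaCl given 30 min before test. Scopolamine 0.5 mg/kg or MK801 0.1 mg/kg given sc 20 min before test to induce the deficit. Mouse placed in a three-arm Y maze for a 5 min session; arm-entry sequence recorded by an observer to score spontaneous alternation. n = 9 per group.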

Mus musculus [15] = test: Reversal of scopolamine-induced working memory deficit in NMRI mouse assessed as increase in spontaneous alteration at 10 mg/kg, ip measured after 30 mins by Y-maze test; format: functional, organism-based; procedure, shortened: as §1

T2 sequence (P22303 whole entry): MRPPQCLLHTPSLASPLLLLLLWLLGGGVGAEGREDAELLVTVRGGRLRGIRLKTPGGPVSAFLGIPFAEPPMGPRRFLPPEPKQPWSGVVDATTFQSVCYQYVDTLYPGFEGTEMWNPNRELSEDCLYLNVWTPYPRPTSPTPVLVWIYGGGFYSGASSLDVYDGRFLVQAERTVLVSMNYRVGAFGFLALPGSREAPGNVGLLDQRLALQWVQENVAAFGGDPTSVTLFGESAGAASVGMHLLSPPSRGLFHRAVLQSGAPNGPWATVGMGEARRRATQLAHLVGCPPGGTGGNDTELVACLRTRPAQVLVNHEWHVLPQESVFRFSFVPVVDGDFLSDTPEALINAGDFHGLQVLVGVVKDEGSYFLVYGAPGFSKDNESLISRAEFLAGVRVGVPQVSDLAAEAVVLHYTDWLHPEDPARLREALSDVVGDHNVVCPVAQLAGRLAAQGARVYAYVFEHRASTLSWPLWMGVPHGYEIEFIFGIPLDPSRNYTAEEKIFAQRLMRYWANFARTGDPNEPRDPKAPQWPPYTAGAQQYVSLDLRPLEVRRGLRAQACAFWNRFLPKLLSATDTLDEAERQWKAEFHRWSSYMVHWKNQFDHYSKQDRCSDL
T3 sequence (P06276 whole entry): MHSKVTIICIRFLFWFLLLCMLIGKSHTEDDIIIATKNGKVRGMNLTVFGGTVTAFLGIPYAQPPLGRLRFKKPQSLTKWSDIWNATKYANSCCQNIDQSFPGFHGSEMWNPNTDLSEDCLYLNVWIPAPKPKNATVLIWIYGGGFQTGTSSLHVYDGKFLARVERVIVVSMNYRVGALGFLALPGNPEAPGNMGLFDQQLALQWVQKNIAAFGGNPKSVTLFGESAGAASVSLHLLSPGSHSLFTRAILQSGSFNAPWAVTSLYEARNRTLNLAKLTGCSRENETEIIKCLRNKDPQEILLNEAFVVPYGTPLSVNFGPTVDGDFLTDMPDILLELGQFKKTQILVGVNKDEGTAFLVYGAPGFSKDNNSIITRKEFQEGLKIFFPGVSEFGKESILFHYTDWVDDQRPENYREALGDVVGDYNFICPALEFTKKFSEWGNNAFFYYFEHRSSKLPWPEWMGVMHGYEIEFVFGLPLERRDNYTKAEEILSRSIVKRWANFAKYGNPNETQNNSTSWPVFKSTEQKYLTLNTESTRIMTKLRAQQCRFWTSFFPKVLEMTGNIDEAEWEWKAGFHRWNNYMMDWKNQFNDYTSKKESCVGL
T1 sequence (P50406 whole entry): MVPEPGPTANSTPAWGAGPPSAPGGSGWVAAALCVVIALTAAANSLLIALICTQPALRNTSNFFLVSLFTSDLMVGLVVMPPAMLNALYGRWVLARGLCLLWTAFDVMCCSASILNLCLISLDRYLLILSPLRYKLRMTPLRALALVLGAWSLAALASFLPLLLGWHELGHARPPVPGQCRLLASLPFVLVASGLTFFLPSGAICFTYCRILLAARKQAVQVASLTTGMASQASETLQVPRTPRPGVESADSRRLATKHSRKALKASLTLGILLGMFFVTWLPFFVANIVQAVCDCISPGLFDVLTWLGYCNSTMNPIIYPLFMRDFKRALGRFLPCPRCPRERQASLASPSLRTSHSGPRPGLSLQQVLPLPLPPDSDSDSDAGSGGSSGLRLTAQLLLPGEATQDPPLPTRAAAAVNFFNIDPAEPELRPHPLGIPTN
Chain of Cholinesterase (Equus caballus) (P81908 whole entry): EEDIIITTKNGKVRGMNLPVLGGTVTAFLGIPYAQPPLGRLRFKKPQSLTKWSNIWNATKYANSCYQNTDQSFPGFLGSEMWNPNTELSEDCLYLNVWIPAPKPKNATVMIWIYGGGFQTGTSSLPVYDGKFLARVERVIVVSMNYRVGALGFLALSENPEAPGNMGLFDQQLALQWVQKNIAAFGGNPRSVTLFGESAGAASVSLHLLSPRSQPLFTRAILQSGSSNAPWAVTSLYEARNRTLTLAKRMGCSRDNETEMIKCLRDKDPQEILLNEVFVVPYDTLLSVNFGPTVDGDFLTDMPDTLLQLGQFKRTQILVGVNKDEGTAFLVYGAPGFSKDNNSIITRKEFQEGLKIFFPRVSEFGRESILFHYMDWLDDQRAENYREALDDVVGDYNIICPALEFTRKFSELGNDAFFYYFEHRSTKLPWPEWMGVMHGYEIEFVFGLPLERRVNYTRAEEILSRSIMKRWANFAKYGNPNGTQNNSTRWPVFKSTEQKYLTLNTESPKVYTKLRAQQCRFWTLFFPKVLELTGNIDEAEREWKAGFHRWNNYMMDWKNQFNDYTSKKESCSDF

Question: Which Activity [1] does the source give for `Fc1ccc2c(CCNCc3cccc(OCC(F)(F)C(F)F)c3)c[nH]c2c1` here?
Answer: 101%

Question: And the inhibition ([2]; filed as antagonist)?
Answer: 106%

Question: What about the inhibition ([3]; filed as antagonist) of the same compound?
Answer: 88%

Question: What about the inhibition (Acetylcholinesterase [4]) of the same compound?
Answer: 6%

Question: Which LD50 at 24 h [5] does the source give for `O=C(O)/C=C/C(=O)O.Oc1cccc(CNCCc2c[nH]c3cc(F)ccc23)c1` here?
Answer: > 100 mg/kg

Question: And the Activity [6]?
Answer: Non-Toxic

Question: And the IC50 [7]?
Answer: 2000 nM

Question: And the Ki [8]?
Answer: 4.3 nM

Question: For `CCN(C)C(=O)Oc1cccc(CNCCc2c[nH]c3cc(F)ccc23)c1.O=C(O)/C=C/C(=O)O`, which LD50 at 24 h [5] is on record?
Answer: > 100 mg/kg

Question: What about the Activity [6] of the same compound?
Answer: Non-Toxic

Question: And the Drug metabolism [9]?
Answer: Metabolite_Detected

Question: What about the IC50 (Cholinesterase [10]) of the same compound?
Answer: 835 nM

Question: And the IC50 (Acetylcholinesterase [11])?
Answer: 17600 nM

Question: What does the source list for `CCN(C)C(=O)Oc1cccc(CNCCc2c[nH]c3cc(F)ccc23)c1` [listing 1 of 2 here]?
Answer: IC50 (Cholinesterase [10]): 927 nM; IC50 (Acetylcholinesterase [11]): 16500 nM

Question: With `Oc1cccc(CNCCc2c[nH]c3cc(F)ccc23)c1` [listing 1 of 2 here] as the compound, how does the Ki [8] read?
Answer: 11.4 nM

Question: Which inhibition (Cholinesterase [12]) does the source give for `CCN(C)C(=O)Oc1cccc(CNCCc2c[nH]c3cc(F)ccc23)c1` [listing 2 of 2 here] here?
Answer: 93% and 97%

Question: And the inhibition [13]?
Answer: Active

Question: And the Ratio IC50 (Homo sapiens)?
Answer: 0.06 and 0.05

Question: What about the Activity (Mus musculus [14]) of the same compound?
Answer: inactive

Question: What about the inhibition [2] of the same compound?
Answer: 37%

Question: And the inhibition ([2]; filed as antagonist)?
Answer: 53%

Question: What about the inhibition [3] of the same compound?
Answer: 24% and 32%

Question: What about the Activity (Mus musculus [15]) of the same compound?
Answer: Active

Question: And the inhibition (Acetylcholinesterase [4])?
Answer: 9% and 5%

Question: Which IC50 (Cholinesterase [10]) does the source give for `C[C@]12N[C@H](Cc3ccccc31)c1ccccc12` [DIZOCILPINE] here?
Answer: 16000 nM

Question: For `Fc1ccc2c(CCNCc3cccc(OCc4ccccc4)c3)c[nH]c2c1`, which inhibition (Cholinesterase [12]) is on record?
Answer: 2%

Question: What about the inhibition ([2]; filed as antagonist) of the same compound?
Answer: 103%

Question: What about the inhibition [3] of the same compound?
Answer: 14%

Question: What about the inhibition (Acetylcholinesterase [4]) of the same compound?
Answer: 4%

Question: Which inhibition (Cholinesterase [12]) does the source give for `Oc1cccc(CNCCc2c[nH]c3cc(F)ccc23)c1` [listing 2 of 2 here] here?
Answer: 11% and 8%

Question: And the Activity [1]?
Answer: 87.2%

Question: And the Activity (Mus musculus [14])?
Answer: Active

Question: And the inhibition ([2]; filed as antagonist)?
Answer: 104% and 85%

Question: And the inhibition [3]?
Answer: 33%

Question: And the inhibition ([3]; filed as antagonist)?
Answer: 48%

Question: What about the Activity (Mus musculus [15]) of the same compound?
Answer: inactive

Question: And the inhibition (Acetylcholinesterase [4])?
Answer: 8% and 2%
